TRPC4 inh – inhibitors of mouse TRPC4 channel; HEK293 TRPC4beta/mu-opioid, DAMGO-evoked Fluo4 calcium flux; stronger effect = lower value; B-score at 10 µM; 300,000 tested, 0.39% active; Q9QUQ5;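 active = B-score over 3 SD under the library average, no early fluorescence shift, positive overall ratio signal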
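System: stable TRPC4beta/mu-opioid receptor HEK293 cells; Dosing: single-point compound dosing; Measured by: Fluo4 Ca2+ flux fluorescence; Read-out basis: per-well B score of integrated baseline-normalized Fluo4 ratio.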
TRPC4 PAM – allosteric potentiators of mouse TRPC4 channel | Q9QUQ5 | HEK293 TRPC4beta/mu-opioid, DAMGO EC20, Fluo-4 Ca2+ flux; stronger effect = higher value | B-score at 10 µM | 310,000 tested, 0.42% active | AID 2227;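 active = B-score of calcium response area above 5 SD of library B-scores, with initial fluorescence ratio within 5 SD of library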;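 note: B-score of integrated fluorescence ratio over time as area under calcium response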
TRPC6 inh – blocks the mouse TRPC6 cation channel; HEK293-TRPC6, membrane potential dye, ACh-evoked depolarization; stronger effect = lower value; B-score at 10 µM; 310,000 tested, 1.1% active;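 active = B-score under library mean minus 3 SD, initial fluorescence not abnormally high, positive integrated signal ratio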;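 note: B-score derived from integrated fluorescence ratio over the kinetic read; more negative B-score means stronger inhibition of depolarization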
TRPC4 act – activators of mouse TRPC4 channel; Q9QUQ5; HEK293 TRPC4beta/mu-opioid, Fluo4 calcium fluorescence; stronger effect = higher value; B-score at 10 µM; 310,000 tested, 0.49% active; AID 2237;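 active = B-score above 5 SD of library B-scores, and initial fluorescence ratio not above library mean plus 5 SD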;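 note: positive B-score marks a calcium rise read as TRPC4 activation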
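Incubation: 45 min room-temperature Fluo4 loading, 110 s read / System: HEK293 cells stably co-expressing mouse TRPC4beta and mu-opioid receptor / Signal: Fluo4 fluorescence, kinetic / Control set: buffer (low) and maximal DAMGO (high) / Measure: integrated baseline-normalised fluorescence ratio, converted to per-well B score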
TRPC6 activator – activators of mouse TRPC6 channel; Q61143; HEK293-TRPC6 membrane potential dye fluorescence; stronger effect = higher value; B-score at 10 µM; 310,000 tested, 0.13% active;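 active = B-score of the integrated fluorescence ratio above library mean plus 3 SD, and starting fluorescence ratio within library mean plus 5 SD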;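 note: higher score means more depolarization so channel activation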
TRPC4 sel inh 2 – second check of whether TRPC6 inhibitors also affect mouse TRPC4; shares compounds with TRPC6 inh; HEK293 TRPC4/MOR, membrane potential dye fluorescence; channel activated by saturating DAMGO dose; inhibition, % at 10 µM; 920 tested, 42% active; AID 2776;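 active = compounds whose fluorescence signal differed from control wells by over 3 SD, either direction, in both duplicate plates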
TRPC4 spec – mouse TRPC4 off-target activity of TRPC6 inhibitors; shares compounds with TRPC6 inh; HEK293 TRPC4/mu-opioid, membrane potential fluorescence; activity change, negative = inhibition, % at 10 µM; 920 tested, 61% active; AID 2777;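 active = rise or fall in signal beyond 3 SD of buffer-only wells in both replicate plates, either sign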;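 note: integrated kinetic ratio of fluorescence range over baseline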
HEK293 MPD ctr 2-1 – parental HEK293 nonspecific activity of TRPC6 inhibitors, second screen; shares compounds with TRPC6 inh; parental HEK293 membrane potential dye fluorescence; maximal acetylcholine challenge after compound addition; signal change vs control, % at 10 µM; 920 tested, 31% active;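 active = membrane potential signal moving either way by over 3 SD of the maximum-effect control, in both duplicate plates, meaning non-specific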
HEK293 MPD ctr-1 – checks TRPC6 inhibitor effects in parental HEK293 cells; shares compounds with TRPC6 inh; membrane potential signal change, % at 10 µM; AID 2780; 920 tested, 60% active; parental HEK293 membrane potential dye fluorescence;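 active = membrane potential signal shifting up or down by more than 3 SD of buffer-only wells, on both duplicate plates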
HEK293 MPD ctr-2 – counter-screen for TRPC6 modulators: effect in parental HEK293 cells; shares compounds with TRPC6 inh; membrane potential dye fluorescence; membrane potential signal change, % at 10 µM; 2,400 tested, 51% active;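 active = membrane potential signal moves up or down beyond 5 SD from buffer-only wells, on both duplicate plates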
HEK293 MPD ctr 2-2 – parental HEK293 nonspecific activity of TRPC6 modulators, second screen | shares compounds with TRPC6 inh | membrane potential dye fluorescence; after compound, maximal acetylcholine stimulation | inhibition, % at 10 µM | 2,400 tested, 14% active;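 active = membrane potential signal drops by more than 5 SD from the mean control signal, in both duplicate plates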;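 note: plate controls were acetylcholine ECmax control wells for no effect and buffer only wells for full effect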
TRPC4/MOR mod – tests whether TRPC6 modulators also affect mouse TRPC4 | percent change from control (negative = decrease, positive = increase), % at 10 µM | HEK293 TRPC4/mu-opioid, membrane potential fluorescence | 2,400 tested, 69% active | shares compounds with TRPC6 inh;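 active = membrane potential signal moved up or down beyond 5 SD of buffer control wells, in both duplicate plates, actives on both sides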;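 note: plate controls were assay buffer wells for no effect and DAMGO maximal-effect wells for full effect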
TRPC4/MOR inh 2 – second selectivity test of TRPC6 modulators against mouse TRPC4 | 2,400 tested, 55% active | shares compounds with TRPC6 inh | inhibition, % at 10 µM | HEK293 TRPC4/mu-opioid, membrane potential dye fluorescence; stimulated with maximal-effect DAMGO;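 active = drop in membrane potential signal beyond 5 SD of the control wells in both duplicate plates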;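 note: TRPC4 counter screen for TRPC6 hits run under conditions tuned for TRPC6 not TRPC4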
TRPC6 inh conf – mouse TRPC6 inhibitor confirmation. 3,300 tested, 43% active. HEK293-TRPC6, membrane potential dye, ACh-evoked depolarization. shares compounds with TRPC6 inh. inhibition, % at 10 µM;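 active = fluorescence ratio falls more than 5 SD below the full-stimulation control mean, in both duplicate runs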;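 note: integrated fluorescence ratio of peak minus minimum over baseline after agonist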
TRPC6 act conf – confirmation of mouse TRPC6 activators. AID 488961. HEK293-TRPC6 membrane potential dye fluorescence, FDSS. 2,800 tested, 11% active. shares compounds with TRPC6 inh. activation, % at 10 µM;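 active = ratio signal rise beyond 5 SD above unstimulated control wells' mean, seen in both duplicate runs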;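 note: plate controls were buffer EC0 wells for no effect and acetylcholine ECmax response for full effect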
* = called active by the depositor; i = inactive; . = no result shown. A selection: hits, their analogues and other compounds. The true share with any hit is near 2.3%.

SMILES | TRPC4 inh | TRPC4 PAM | TRPC6 inh | TRPC4 act | TRPC6 activator | TRPC6 inh conf | TRPC6 act conf | others
Cc1cccc(CCNS(=O)(=O)c2ccc3c(c2)NC(=O)C(C)S3)c1 (stereo unspecified) | i | i | i | i | i | . | .
CS(=O)(=O)N(Cc1cccc(CN(C(C(=O)O)c2ccccc2)S(C)(=O)=O)c1)C(C(=O)O)c1ccccc1 (stereo unspecified) | i | i | -8.73* | i | i | i | i | TRPC4 sel inh 2=i;TRPC4 spec=i;HEK293 MPD ctr 2-1=i;HEK293 MPD ctr-1=i
COc1ccc(/C=C2\SC(=S)N(CCC(=O)N(CCO)c3ccccc3)C2=O)cc1OC | i | i | i | i | i | . | .
Cc1ccc(-n2c(-c3ccc(Cl)cc3)c[n+]3c2CCC3)cc1 | i | i | -5.23* | i | i | i | i | HEK293 MPD ctr-2=i;HEK293 MPD ctr 2-2=i;TRPC4/MOR mod=i;TRPC4/MOR inh 2=46.0%*
CC(NC(=O)NC1CCCCC1)C(c1cccs1)N1CCOCC1 (stereo unspecified) | i | i | i | i | i | . | .
CCOC(=O)c1cn(CC#N)c2cc(F)c(F)cc2c1=O | i | i | i | i | i | . | .
COc1ccc2nc(C)cc(Nc3ccc(N4CCOCC4)cc3)c2c1 | i | i | i | i | i | . | .
O=C(NCc1ccccc1)c1c[nH]c2ccc(S(=O)(=O)Nc3ccc4c(c3)OCCO4)cc2c1=O | i | i | -5.21* | i | i | i | i | HEK293 MPD ctr-2=i;HEK293 MPD ctr 2-2=i;TRPC4/MOR mod=i;TRPC4/MOR inh 2=i
Cc1ccc[n+](CC(=O)c2cc3ccccc3oc2=O)c1 | i | i | -6.5* | i | i | 70.5%* | i | HEK293 MPD ctr-2=-76.0%*;HEK293 MPD ctr 2-2=i;TRPC4/MOR mod=-21.5%*;TRPC4/MOR inh 2=i
CCCCN(CCCC)CC(O)CN(c1cc([N+](=O)[O-])ccc1OC)S(=O)(=O)c1ccccc1 (stereo unspecified) | i | i | -10.1* | i | i | 66.7%* | i | TRPC4 sel inh 2=28.5%*;TRPC4 spec=i;HEK293 MPD ctr 2-1=i;HEK293 MPD ctr-1=0.2%*
COc1cccc2c(C)cc(N3CCCCCC3)nc12 | i | i | -9.41* | i | i | 46.5%* | i | HEK293 MPD ctr-2=-262.0%*;HEK293 MPD ctr 2-2=i;TRPC4/MOR mod=-47.0%*;TRPC4/MOR inh 2=86.0%*
COc1ccc(S(=O)(=O)N2CCC(C(=O)N[C@@H](C)C(=O)NCc3ccccc3OC)CC2)cc1 | i | i | i | i | i | . | .
O=c1[nH]c2ccccc2c(O)c1-c1cc2ccccc2oc1=O | i | i | i | i | i | . | .
